Assay results as given in ChEMBL document CHEMBL1123214, “(o- and p-Nitrobenzyloxycarbonyl)-5-fluorouracil derivatives as potential conjugated bioreductive alkylating agents” (1986).

Legend:
Assay type in all cases: functional
Mus musculus [1] = assay: Compound was tested for the effect on the survival time of the mice bearing P388 leukemia at dose 200 mg/kg; ratio of survival time of treated and control
Procedure, shortened: (§1)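 Ascites cells were taken from donor CDF₁ mice with 7-day growths, spun, diluted 10-fold in isotonic saline and set to 10⁷ cells/mL. About 10⁶ cells were given ip per mouse. Drug was homogenized in 20% aqueous Tween 80, made up in saline, and given ip once daily for 6 days from 24 h after implant. Vehicle controls were included. Read-out was survival time, as T/C × 100, with % weight change as toxicity.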

Mus musculus [2] = assay: Compound was tested for the effect on the survival time of the mice bearing P388 leukemia at dose 60 mg/kg; ratio of survival time of treated and control; procedure, shortened: as §1
Mus musculus [3] = assay: Compound was tested for the effect on the survival time of the mice bearing Sarcoma 180 ascites at dose of 20 mg/kg; procedure, shortened: as §1
Mus musculus [4] = assay: Compound was tested for the effect on the survival time of the mice bearing P388 leukemia at dose 80 mg/kg; procedure, shortened: as §1
Mus musculus [5] = assay: Compound was tested for the effect on the survival time of the mice bearing Sarcoma 180 ascites at dose of 40 mg/kg; procedure, shortened: as §1
Mus musculus [6] = assay: Compound was tested for the effect on the survival time of the mice bearing P388 leukemia at dose 200 mg/kg; procedure, shortened: as §1
Mus musculus [7] = assay: Compound was tested for the effect on the survival time of the mice bearing Sarcoma 180 ascites at dose of 40 mg/kg; ratio of survival time of treated and control; procedure, shortened: as §1
Mus musculus [8] = assay: Compound was tested for the effect on the survival time of the mice bearing P388 leukemia at dose 40 mg/kg; procedure, shortened: as §1
Mus musculus [9] = assay: Compound was tested for the effect on the survival time of the mice bearing P388 leukemia at dose 100 mg/kg; ratio of survival time of treated and control; procedure, shortened: as §1
Mus musculus [10] = assay: Compound was tested for the effect on the survival time of the mice bearing P388 leukemia at dose 40 mg/kg; ratio of survival time of treated and control; procedure, shortened: as §1
Mus musculus [11] = assay: Compound was tested for the effect on the survival time of the mice bearing P388 leukemia at dose 80 mg/kg; ratio of survival time of treated and control; procedure, shortened: as §1
Mus musculus [12] = assay: Compound was tested for the effect on the survival time of the mice bearing Sarcoma 180 ascites at dose of 10 mg/kg; procedure, shortened: as §1
Mus musculus [13] = assay: Compound was tested for the effect on the survival time of the mice bearing P388 leukemia at dose 20 mg/kg; procedure, shortened: as §1
Mus musculus [14] = assay: Compound was tested for the effect on the survival time of the mice bearing P388 leukemia at dose 20 mg/kg; ratio of survival time of treated and control; procedure, shortened: as §1
Mus musculus [15] = assay: Compound was tested for the effect on the survival time of the mice bearing Sarcoma 180 ascites at dose of 10 mg/kg; ratio of survival time of treated and control; procedure, shortened: as §1
Mus musculus [16] = assay: Compound was tested for the effect on the survival time of the mice bearing P388 leukemia at dose 100 mg/kg; procedure, shortened: as §1
Mus musculus [17] = assay: Compound was tested for the effect on the survival time of the mice bearing P388 leukemia at dose 60 mg/kg; procedure, shortened: as §1
Mus musculus [18] = assay: Compound was tested for the effect on the survival time of the mice bearing Sarcoma 180 ascites at dose of 20 mg/kg; ratio of survival time of treated and control; procedure, shortened: as §1
Mus musculus [19] = assay: Compound was tested for the effect on the survival time of the mice bearing P388 leukemia at dose 25 mg/kg; ratio of survival time of treated and control; procedure, shortened: as §1
Mus musculus [20] = assay: Compound was tested for the effect on the survival time of the mice bearing P388 leukemia at dose 50 mg/kg; procedure, shortened: as §1
Mus musculus [21] = assay: Compound was tested for the effect on the survival time of the mice bearing P388 leukemia at dose 25 mg/kg; procedure, shortened: as §1
Mus musculus [22] = assay: Compound was tested for the effect on the survival time of the mice bearing P388 leukemia at dose 50 mg/kg; ratio of survival time of treated and control; procedure, shortened: as §1

Row | SMILES | T/C (Mus musculus [2]) | T/C (Mus musculus [9]) | Change in weight (Mus musculus [16]) | Change in weight (Mus musculus [17]) | T/C (Mus musculus [19]) | Change in weight (Mus musculus [20]) | Change in weight (Mus musculus [21]) | T/C (Mus musculus [22]) | further results
1 | O=C(Cc1ccc([N+](=O)[O-])cc1)On1c(=O)[nH]cc(F)c1=O | 196 | 158 | -11.6% | -2.9% |  |  |  |  | T/C (Mus musculus [1]): 64; Change in weight (Mus musculus [3]): 2.7%; Change in weight (Mus musculus [4]): -5.8%; Change in weight (Mus musculus [5]): -7.6%; Change in weight (Mus musculus [6]): -10.7%; T/C (Mus musculus [7]): 332; Change in weight (Mus musculus [8]): 0%; T/C (Mus musculus [10]): 190; T/C (Mus musculus [11]): 212; Change in weight (Mus musculus [12]): 9.6%; Change in weight (Mus musculus [13]): 5.6%; T/C (Mus musculus [14]): 165; T/C (Mus musculus [15]): 159; T/C (Mus musculus [18]): 124
2 | O=c1c(F)cn(Cc2ccccc2[N+](=O)[O-])c(=O)n1Cc1ccccc1[N+](=O)[O-] |  | 86 | 22.4% |  | 90 | 15% | 17.8% | 88 | 
3 | O=c1c(F)cn(C2CCCO2)c(=O)n1Cc1ccccc1[N+](=O)[O-] (stereo not drawn) |  | 96 | 13.7% |  | 90 | 7.8% | 10.3% | 96 | 
4 | O=c1[nH]c(=O)n(Cc2ccccc2[N+](=O)[O-])cc1F |  | 88 | 20.8% |  | 90 | 10% | 13.3% | 92 | 
5 | O=C(Cc1ccc([N+](=O)[O-])cc1)On1cc(F)c(=O)n(OC(=O)Cc2ccc([N+](=O)[O-])cc2)c1=O | 149 |  |  | -5.5% |  |  |  |  | Change in weight (Mus musculus [4]): -7.4%; Change in weight (Mus musculus [8]): -2.7%; T/C (Mus musculus [10]): 136; T/C (Mus musculus [11]): 158
6 | O=c1[nH]cc(F)c(=O)[nH]1 [FLUOROURACIL] |  |  |  |  |  |  |  |  | Change in weight (Mus musculus [3]): -3.4%; Change in weight (Mus musculus [13]): -12.5%; T/C (Mus musculus [14]): 185; T/C (Mus musculus [18]): 277
7 | O=c1[nH]c(=O)n(C2CCCO2)cc1F (stereo not drawn) [TEGAFUR] | 100 |  |  | 12.2% |  |  |  |  | 
